Where only a bound is given, the exact number is not on record here.

The experiment deals with T1, Glucocorticoid receptor (Homo sapiens) (UniProt P04150).
T1 sequence (whole entry): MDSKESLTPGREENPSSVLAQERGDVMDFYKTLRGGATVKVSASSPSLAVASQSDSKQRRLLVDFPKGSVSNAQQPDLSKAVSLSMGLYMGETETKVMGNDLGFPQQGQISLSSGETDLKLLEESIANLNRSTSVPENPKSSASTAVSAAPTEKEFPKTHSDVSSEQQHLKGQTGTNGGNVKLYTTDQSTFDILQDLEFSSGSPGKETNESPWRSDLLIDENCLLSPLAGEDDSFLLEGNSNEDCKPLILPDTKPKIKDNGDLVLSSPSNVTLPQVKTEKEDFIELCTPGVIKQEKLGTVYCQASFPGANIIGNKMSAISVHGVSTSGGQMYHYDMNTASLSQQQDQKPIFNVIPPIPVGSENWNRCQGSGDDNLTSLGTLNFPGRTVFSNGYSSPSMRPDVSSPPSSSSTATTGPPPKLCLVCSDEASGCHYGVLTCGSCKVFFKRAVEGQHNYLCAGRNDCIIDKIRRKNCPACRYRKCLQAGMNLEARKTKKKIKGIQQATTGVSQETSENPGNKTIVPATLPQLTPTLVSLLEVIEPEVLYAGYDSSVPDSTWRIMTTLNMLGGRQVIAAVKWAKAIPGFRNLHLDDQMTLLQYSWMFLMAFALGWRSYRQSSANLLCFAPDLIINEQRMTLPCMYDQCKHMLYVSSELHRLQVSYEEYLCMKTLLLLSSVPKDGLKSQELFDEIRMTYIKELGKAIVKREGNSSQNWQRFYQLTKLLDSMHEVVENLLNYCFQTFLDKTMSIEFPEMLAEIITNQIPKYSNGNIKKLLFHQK
As to the kind of experiment: Relative binding affinity against glucocorticoid receptor. The essentials: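 Competitive binding: each steroid incubated with receptor-containing cytosol and a radiolabelled marker selective for the receptor. Bound radioactivity separated by dextran-coated charcoal adsorption. The unlabelled radioligand standard curve used 9-10 concentrations; test steroids used 5-6. RBA = 100 × (radioligand conc for 50% displacement ÷ steroid conc for 50% displacement), with reference hormone set to 100. Mean of ≥3 experiments.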
The molecule `CC12CCC3=C4CCC(=O)C=C4CCC3C1CC[C@@]21CCC(=O)O1` (stereo partly specified) displayed a Relative binding affinity of 17.

The molecule `C[C@]1(O)CC[C@H]2[C@@H]3CCC4=CC(=O)CC[C@@H]4[C@H]3CC[C@@]21C` gave a Relative binding affinity of 1.5.

Consider `C[C@]12CC[C@H]3[C@@H](CCC4=CC(=O)CC[C@@H]43)[C@@H]1CC[C@@H]2O`, for which the Relative binding affinity worked out at 0.5.

In the case of `CCC12C=CC3=C4CCC(=O)C=C4C[C@@H](C)C3C1CC[C@]2(C)O` (stereo partly specified), the Relative binding affinity was found to be 145.

`CC1(C)CC2=C3C=CC4(C)C(CC[C@]4(C)O)C3CCC2=CC1=O` (stereo partly specified) gave a Relative binding affinity of 0.4.

On to `C#C[C@]1(O)CCC2C3CCC4=CC(=O)CCC4=C3CCC21CCC` (stereo partly specified), for which the Relative binding affinity came to 5.5.

On to `CC12CCC3C4CCC(=O)C=C4CCC3C1CC[C@@]21CCS(=O)O1` (stereo partly specified), for which the Relative binding affinity amounted to 0.4.

Molecule `CC12C=CC3=C4CCC(=O)C=C4CCC3C1CCC2=O` (stereo unspecified) yielded a Relative binding affinity below 0.1.

Take `CC(=O)[C@H]1CCC2C3CCC4=CC(=O)CCC4=C3C=CC21C` (stereo partly specified): the Relative binding affinity is 1.5.

As for `C[C@@H]1CC2=CC(=O)CCC2=C2C=CC3(C)C(CC[C@]3(C)O)C21` (stereo partly specified), the Relative binding affinity worked out at 22.

Consider `CC(=O)[C@@]1(C)CCC2C3CCC4=CC(=O)CCC4C3CCC21C` (stereo partly specified), for which the Relative binding affinity is 0.7.

Turning to `CC12C=CC3=C4CCC(=O)C=C4CCC3C1CCC2` (stereo unspecified), the Relative binding affinity was found to be 0.5.

`CC12CCC3=C4CCC(=O)C=C4CCC3C1CC[C@]2(C)O` (stereo partly specified): the Relative binding affinity stood at 6.

`C[C@]12CCC3=C4CCC(=O)C=C4CC[C@H]3[C@@H]1CC[C@@H]2O`: the Relative binding affinity stood at 1.6.

In turn, `CC(=O)[C@@]1(C)CCC2C3CCC4=CC(=O)CCC4=C3CCC21C` (stereo partly specified) had a Relative binding affinity of 4.5.

In turn, `CC12C=CC3=C4CCC(=O)C=C4CCC3C1CC[C@@]21CCC(=O)O1` (stereo partly specified) had a Relative binding affinity of 62.

`CC1CC2=C3C=CC4(C)C(CC[C@]4(C)O)C3CCC2=CC1=O` (stereo partly specified) had a Relative binding affinity of 1.5.

On to `CCCC12CCC3=C4CCC(=O)C=C4CCC3C1CC[C@@H]2O` (stereo partly specified), for which the Relative binding affinity is 1.9.

Molecule `C[C@]1(O)CC[C@H]2[C@@H]3CCC4=CC(=O)CCC4=C3C=C[C@@]21C` (stereo in doubt; 39) came in with a Relative binding affinity of 26.

For `C#C[C@]1(O)CCC2C3CCC4=CC(=O)CCC4C3CCC21CCC` (stereo partly specified), the Relative binding affinity is 9.8.

The molecule `CC(=O)[C@@]1(C)CCC2C3CCC4=CC(=O)CCC4=C3C=CC21C` (stereo partly specified) registered a Relative binding affinity of 2.4.

In turn, `CC12C=CC3=CCCCC3C1CC[C@]2(C)O` (stereo partly specified) registered a Relative binding affinity of 38.

Molecule `CC12C=CC3=C4CCC(=O)C=C4CCC3C1CC[C@@]21CCS(=O)O1` (stereo partly specified) registered a Relative binding affinity of 35.

The molecule `C#C[C@]1(O)CCC2C3CCC4=CC(=O)CCC4=C3C=CC21CCC` (stereo partly specified) yielded a Relative binding affinity of 6.4.

As for `C[C@@H]1CC2=CC(=O)CC[C@@H]2[C@H]2CC[C@@]3(C)[C@@H](CC[C@]3(C)O)[C@@H]21`, the Relative binding affinity turned out to be 1.4.

The molecule `CCC12C=CC3=C4CCC(=O)C=C4CCC3C1CC[C@]2(C)O` (stereo partly specified) returned a Relative binding affinity of 155.

`CCC12CCC3=C4CCC(=O)C=C4CCC3C1CC[C@@H]2O` (stereo partly specified) had a Relative binding affinity of 5.1.

As to `C[C@]1(O)CC[C@H]2[C@@H]3CCC4=CC(=O)CCC4=C3C=C[C@@]21C` (stereo in doubt; 12), the Relative binding affinity came to 26.

`CC12CCC3C4CCC(=O)C=C4CCC3C1CC[C@@]21CCC(=O)O1` (stereo partly specified) returned a Relative binding affinity of 0.1.

`CCCC12C=CC3=C4CCC(=O)C=C4CCC3C1CC[C@@H]2O` (stereo partly specified) returned a Relative binding affinity of 6.

With `CC1=C2CCC3C(=C2CCC1=O)C=CC1(C)C3CC[C@]1(C)O` (stereo partly specified), the Relative binding affinity is 0.5.

Consider `C#C[C@]1(O)CCC2C3CCC4=CC(=O)CCC4=C3CCC21C` (stereo partly specified), for which the Relative binding affinity worked out at 5.7.

On to `CC(=O)[C@H]1CC[C@H]2[C@@H]3CCC4=CC(=O)CC[C@@H]4[C@H]3CC[C@]12C`, for which the Relative binding affinity came out at 0.6.

Regarding `CCC12C=CC3=C4CCC(=O)C=C4CCC3C1CC[C@@H]2O` (stereo partly specified), the Relative binding affinity amounted to 20.

Regarding `C[C@@H]1CC2=CC(=O)CCC2=C2CCC3(C)C(CC[C@]3(C)O)C21` (stereo partly specified), the Relative binding affinity was 6.1.

`CCC12CCC3C4CCC(=O)C=C4CCC3C1CC[C@@H]2O` (stereo partly specified) showed a Relative binding affinity of 2.1.

The molecule `CC12CCC3=C4CCC(=O)C=C4CCC3C1CC[C@@]21CCS(=O)O1` (stereo partly specified) displayed a Relative binding affinity of 23.

Consider `CC12C=CC3=C4CC(=O)CC=C4CCC3C1CC[C@]2(C)O` (stereo partly specified), for which the Relative binding affinity was 68.

`C#C[C@]1(O)CC[C@H]2[C@@H]3CCC4=CC(=O)CCC4=C3C=C[C@@]21C` gave a Relative binding affinity of 11.

As to `CC1(C)CC2C(=C3CCC(=O)C=C31)C=CC1(C)C2CC[C@]1(C)O` (stereo partly specified), the Relative binding affinity was determined as 1.2.

For the molecule `CC(=O)[C@H]1CCC2C3CCC4=CC(=O)CCC4=C3CCC21C` (stereo partly specified), the Relative binding affinity amounted to 5.1.

`CC12C=CC3=C4CCCC=C4CCC3C1CC[C@]2(C)O` (stereo partly specified): the Relative binding affinity was determined as 0.3.

For the molecule `CCCC12CCC3C4CCC(=O)C=C4CCC3C1CC[C@@H]2O` (stereo partly specified), the Relative binding affinity amounted to 2.1.

`C#C[C@]1(O)CC[C@H]2[C@@H]3CCC4=CC(=O)CCC4=C3C=C[C@@]21CC`: the Relative binding affinity turned out to be 77.

With `C#C[C@]1(O)CCC2C3CCC4=CC(=O)CCC4=C3CCC21CC` (stereo partly specified), the Relative binding affinity is 17.

`C#C[C@]1(O)CCC2C3CCC4=CC(=O)CCC4C3CCC21CC` (stereo partly specified) displayed a Relative binding affinity of 14.

Source of the values: ChEMBL document CHEMBL1123211, “Correspondence analysis applied to steroid receptor binding” (J Med Chem, 1986).
